Measured values reported in ChEMBL document CHEMBL1148732, “New 2-arylpyrazolo[3,4-c]quinoline derivatives as potent and selective human A3 adenosine receptor antagonists. Synthesis, pharmacological evaluation, and ligand-receptor modeling studies” (J Med Chem, 2007).

Tests used:
Adenosine receptor A3 [1] = biological target: T1, Adenosine receptor A3 (Homo sapiens, UniProt P0DMS8); assay: Displacement of [125I]AB-MECA from human adenosine A3 receptor expressed in CHO cells; type: cell-based
T1 sequence (P0DMS8 whole entry): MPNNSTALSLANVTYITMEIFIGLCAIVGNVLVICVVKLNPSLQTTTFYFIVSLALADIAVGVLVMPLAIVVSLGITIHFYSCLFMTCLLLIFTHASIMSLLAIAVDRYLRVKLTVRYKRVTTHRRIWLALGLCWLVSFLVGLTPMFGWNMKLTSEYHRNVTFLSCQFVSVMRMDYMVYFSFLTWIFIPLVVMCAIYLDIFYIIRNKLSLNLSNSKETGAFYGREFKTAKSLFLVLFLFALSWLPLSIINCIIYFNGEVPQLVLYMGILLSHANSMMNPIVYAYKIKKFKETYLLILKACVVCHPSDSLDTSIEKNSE
In short: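 Five displacer concentrations, each in triplicate. IC50 by nonlinear regression, converted to Ki with Cheng-Prusoff. Means ± SEM of four separate assays.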

[2] = biological target: T2, Adenosine receptor A1 (Homo sapiens) (UniProt P30542); assay: Displacement of [3H]DPCPX from human adenosine A1 receptor expressed in CHO cells at 10 uM; type: cell-based
T2 sequence (whole entry): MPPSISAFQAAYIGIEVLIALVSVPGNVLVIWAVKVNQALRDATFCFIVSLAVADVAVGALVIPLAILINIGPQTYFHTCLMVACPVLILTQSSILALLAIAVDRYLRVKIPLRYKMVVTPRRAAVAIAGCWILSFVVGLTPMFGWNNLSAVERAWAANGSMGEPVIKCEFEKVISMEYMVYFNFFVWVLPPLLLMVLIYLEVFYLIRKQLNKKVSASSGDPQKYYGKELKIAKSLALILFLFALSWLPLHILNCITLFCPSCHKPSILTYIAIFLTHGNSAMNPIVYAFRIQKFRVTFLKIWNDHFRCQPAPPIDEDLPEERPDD

Adenosine receptor A2a [3] = biological target: T3, Adenosine receptor A2a (Homo sapiens, UniProt P29274); assay: Displacement of [3H]NECA from human adenosine A2A receptor expressed in CHO cells at 10 uM; type: cell-based
T3 sequence (P29274 whole entry): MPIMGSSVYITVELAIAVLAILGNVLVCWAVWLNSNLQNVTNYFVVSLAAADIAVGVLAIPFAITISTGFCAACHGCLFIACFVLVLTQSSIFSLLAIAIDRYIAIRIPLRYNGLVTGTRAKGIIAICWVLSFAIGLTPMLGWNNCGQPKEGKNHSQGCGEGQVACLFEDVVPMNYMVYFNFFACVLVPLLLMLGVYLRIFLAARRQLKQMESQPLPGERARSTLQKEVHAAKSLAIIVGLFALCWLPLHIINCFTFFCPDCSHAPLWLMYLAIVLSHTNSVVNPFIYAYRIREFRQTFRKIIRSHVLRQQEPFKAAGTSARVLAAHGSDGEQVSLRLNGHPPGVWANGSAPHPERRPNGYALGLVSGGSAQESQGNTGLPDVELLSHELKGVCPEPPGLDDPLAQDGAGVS

Adenosine receptor A1 [4] = biological target: T4, Adenosine receptor A1 (Homo sapiens, UniProt P30542); assay: Displacement of [3H]DPCPX from human adenosine A1 receptor expressed in CHO cells; type: cell-based
T4 sequence (P30542 whole entry): T2 sequence (whole entry)
In short: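 Five concentrations in triplicate. IC50 by nonlinear regression, converted to Ki with Cheng-Prusoff. Means ± SEM of four assays.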

Adenosine receptor A2a [5] = biological target: T3, Adenosine receptor A2a; assay: Displacement of [3H]NECA from human adenosine A2A receptor expressed in CHO cells; type: cell-based
[6] = biological target: T5, Adenosine receptor A3 (Rattus norvegicus) (UniProt P28647); assay: Antagonist activity at adenosine A3 receptor in Wistar rat hippocampal slices by prevention of glucose deprivation-induced synaptic impairment assessed as synaptic recovery at 100 nM; type: functional, tissue-based; parameters: scale not given: the % may be the effect or the level left; conditions: Hippocampus
T5 sequence (whole entry): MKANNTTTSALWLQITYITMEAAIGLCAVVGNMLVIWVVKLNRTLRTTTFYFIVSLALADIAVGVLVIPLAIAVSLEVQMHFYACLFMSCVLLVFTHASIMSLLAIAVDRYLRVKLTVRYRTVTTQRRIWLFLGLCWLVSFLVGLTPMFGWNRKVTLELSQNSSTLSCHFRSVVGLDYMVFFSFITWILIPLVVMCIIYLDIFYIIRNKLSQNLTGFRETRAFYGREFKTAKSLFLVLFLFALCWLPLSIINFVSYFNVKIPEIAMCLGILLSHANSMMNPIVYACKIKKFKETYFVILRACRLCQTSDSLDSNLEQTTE
In short: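 Male Wistar rat hippocampal slices (400 µm) superfused with oxygenated aCSF at 30-32 °C and 2 mL/min. CA1 fepsps were evoked from stratum radiatum. OGD was 7 min of glucose-free aCSF gassed with 95% N2-5% CO2. Antagonist (100 nM) was given from 10 min before until 5 min after OGD. Readout: fepsp amplitude at 15 min reperfusion as % of the 5-min pre-OGD baseline; n=5, one-way ANOVA with Newman-Keuls.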

[7] = biological target: T5, Adenosine receptor A3 (Rattus norvegicus); assay: Displacement of [3H](R)-PIA from Wistar rat adenosine A3 receptor at 1 uM
In short: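 Rat testis membranes (0.1-0.2 mg protein) incubated with 4 nM [3H]-(R)-PIA and 150 nM DPCPX to block A1 sites. Buffer: 50 mM Tris/HCl pH 7.4, 1 mM EDTA, 10 mM MgCl2. Nonspecific binding defined with 15 µM (R)-PIA. Separation by filtration and scintillation counting. Result is % displacement at 1 µM.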

Adenosine receptor A3 [8] = biological target: T1, Adenosine receptor A3; assay: Antagonist activity at human adenosine A3 receptor expressed in CHO cells assessed as inhibition of NECA-induced cAMP accumulation; type: functional, cell-based
In short: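 CHO cells stably expressing hA3 were plated and used after 48 h. They were preincubated 15 min at 37 °C with Ro 20-1724 (20 µM) and adenosine deaminase (1 U/mL). Compounds at several concentrations were then added with 100 nM NECA and 10 µM forskolin for 15 min at 37 °C. Lysis in 0.4 N HCl. cAMP was measured by competitive binding against [3H]cAMP (2 nM) with adrenal binding protein, 150 min at 4 °C. EC50 from sigmoid nonlinear regression.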

Adenosine receptor A1 [9] = biological target: T6, Adenosine receptor A1 (Rattus norvegicus, UniProt P25099); assay: Displacement of [3H]DPCPX from Wistar rat adenosine A1 receptor
T6 sequence (P25099 whole entry): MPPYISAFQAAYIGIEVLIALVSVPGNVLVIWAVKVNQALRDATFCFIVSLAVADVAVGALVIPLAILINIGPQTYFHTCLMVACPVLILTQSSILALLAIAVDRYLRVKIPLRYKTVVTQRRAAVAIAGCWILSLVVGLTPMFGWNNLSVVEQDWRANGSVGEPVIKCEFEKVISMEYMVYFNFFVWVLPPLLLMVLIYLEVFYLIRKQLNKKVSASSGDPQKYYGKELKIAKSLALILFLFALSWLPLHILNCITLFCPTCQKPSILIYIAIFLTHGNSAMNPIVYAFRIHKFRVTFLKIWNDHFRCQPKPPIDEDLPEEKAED
In short: (§1)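 Male Wistar rat cortex membranes (40-50 µg protein) incubated 180 min at 25 °C with 0.2-0.5 nM [3H]DPCPX. Buffer: 50 mM Tris/HCl, 2 mM MgCl2, pH 7.7. Run in triplicate. Nonspecific binding defined with 20 µM R-PIA. GF/C filtration; KD 0.51 nM.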

[10] = biological target: Adenosine receptor A2a (Rattus norvegicus) (UniProt P30543); assay: Displacement of [3H]CGS 21680 from Wistar rat adenosine A2A receptor at 10 uM
Sequence of Adenosine receptor A2a (Rattus norvegicus) (P30543 whole entry): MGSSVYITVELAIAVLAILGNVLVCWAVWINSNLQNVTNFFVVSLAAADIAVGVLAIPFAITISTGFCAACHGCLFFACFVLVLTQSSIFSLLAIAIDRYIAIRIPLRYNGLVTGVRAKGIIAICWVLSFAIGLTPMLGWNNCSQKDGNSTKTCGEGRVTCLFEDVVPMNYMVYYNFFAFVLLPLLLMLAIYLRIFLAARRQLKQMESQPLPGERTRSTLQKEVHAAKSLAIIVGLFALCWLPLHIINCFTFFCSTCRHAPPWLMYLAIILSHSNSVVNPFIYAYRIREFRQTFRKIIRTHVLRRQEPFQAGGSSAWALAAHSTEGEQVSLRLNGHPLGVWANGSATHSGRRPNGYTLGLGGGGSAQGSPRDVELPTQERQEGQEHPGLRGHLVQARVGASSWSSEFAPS

[11] = biological target: T7, Adenosine receptor A1 (Rattus norvegicus) (UniProt P25099); assay: Displacement of [3H]DPCPX from Wistar rat adenosine A1 receptor at 10 uM; in short: as §1
T7 sequence (whole entry): T6 sequence (P25099 whole entry)

[12] = biological target: T8, Adenosine receptor A3 (Homo sapiens) (UniProt P0DMS8); assay: Displacement of [125I]AB-MECA from human adenosine A3 receptor expressed in CHO cells at 1 uM; type: cell-based
T8 sequence (whole entry): T1 sequence (P0DMS8 whole entry)

Row | Ki (Adenosine receptor A3 [1]) [µM] | Activity [2] [%] | Activity (Adenosine receptor A2a [3]) [%] | Ki (Adenosine receptor A1 [4]) [µM] | Compound | also measured
1 | 0.0745 | 8 | 32 | – | O=c1[nH]c2ccccc2c2cn(Cc3ccccc3)nc12 | –
2 | – | – | – | 0.045 | Cc1ccc(-n2cc3c(n2)c(N)nc2ccccc23)cc1 | Ki (Adenosine receptor A2a [5]): 0.329 µM
3 | 0.0855 | – | 0 | 0.357 | O=c1[nH]c2ccccc2c2cn(-c3ccc([N+](=O)[O-])cc3)nc12 | –
4 | 0.0043 | – | – | 0.057 | Cc1cccc(-n2cc3c(n2)c(NC(=O)c2ccccc2)nc2ccccc23)c1 | Ki (Adenosine receptor A2a [5]): 2.86 µM
5 | 0.00335 | – | 20 | 6.8 | Cc1cccc(-n2cc3c(n2)c(NC(=O)NCc2ccccc2)nc2ccccc23)c1 | –
6 | 0.0089 | 0 | 21 | – | O=C(Nc1nc2ccccc2c2cn(-c3ccccc3)nc12)C(c1ccccc1)c1ccccc1 | Activity [6]: 47%; Activity [7]: 30%; EC50 (Adenosine receptor A3 [8]): 0.0038 µM; Ki (Adenosine receptor A1 [9]): 1.49 µM; Activity [10]: 26%
7 | 0.0044 | – | 26 | 0.629 | Cc1ccc(-n2cc3c(n2)c(NC(=O)c2ccccc2)nc2ccccc23)cc1 | –
8 | 0.102 | – | 0 | 2.88 | COc1ccc(-n2cc3c(n2)c(NC(C)=O)nc2ccccc23)cc1 | –
9 | 0.009 | 47 | 0 | – | COc1ccc(-n2cc3c(n2)c(NC(=O)C(c2ccccc2)c2ccccc2)nc2ccccc23)cc1 | –
10 | 0.0115 | 32 | 3 | – | Cc1ccc(-n2cc3c(n2)c(NC(=O)C(c2ccccc2)c2ccccc2)nc2ccccc23)cc1 | –
11 | – | – | 44 | 0.029 | Cc1ccc(-n2cc3c(n2)c(=O)[nH]c2ccccc23)cc1 | –
12 | 0.03 | 32 | 0 | – | Cc1ccc(-n2cc3c(n2)c(N(C(=O)c2ccccc2)C(=O)c2ccccc2)nc2ccccc23)cc1 | –
13 | 0.014 | – | 4 | 0.559 | Cc1cccc(-n2cc3c(n2)c(NC(=O)C(c2ccccc2)c2ccccc2)nc2ccccc23)c1 | –
14 | – | 0 | 3 | – | O=C(NCc1ccccc1)Nc1nc2ccccc2c2cn(-c3ccccc3)nc12 | –
15 | – | – | – | 0.04 | COc1ccc(-n2cc3c(n2)c(N)nc2ccccc23)cc1 | –
16 | 0.257 | 5 | 39 | – | Cc1ccc(-n2cc3c(n2)c(NC(=O)NCc2ccccc2)nc2ccccc23)cc1 | –
17 | 0.229 | – | – | 0.032 | COc1cccc(-n2cc3c(n2)c(N)nc2ccccc23)c1 | Ki (Adenosine receptor A2a [5]): 0.486 µM
18 | 0.0073 | – | 52 | 0.014 | COc1cccc(-n2cc3c(n2)c(=O)[nH]c2ccccc23)c1 | –

Row | Ki (Adenosine receptor A3 [1]) [µM] | Activity [2] [%] | Activity (Adenosine receptor A2a [3]) [%] | Ki (Adenosine receptor A1 [4]) [µM] | Compound | also measured
19 | 0.0172 | 25 | 7 | – | COc1ccc(-n2cc3c(n2)c(N(C(=O)c2ccccc2)C(=O)c2ccccc2)nc2ccccc23)cc1 | Activity [6]: 84%; Activity [7]: 28%; Activity [11]: 11%; EC50 (Adenosine receptor A3 [8]): 0.0112 µM; Activity [10]: 2%
20 | 0.0232 | 42 | 20 | – | Cc1cccc(-n2cc3c(n2)c(N(C(=O)c2ccccc2)C(=O)c2ccccc2)nc2ccccc23)c1 | –
21 | 0.0045 | – | 51 | 0.201 | COc1ccc(-n2cc3c(n2)c(NC(=O)Cc2ccccc2)nc2ccccc23)cc1 | –
22 | 0.123 | – | – | 0.455 | CC(=O)Nc1nc2ccccc2c2cn(-c3ccc(C)cc3)nc12 | Ki (Adenosine receptor A2a [5]): 1.5 µM
23 | 0.031 | – | 10 | 0.203 | CC(=O)Nc1nc2ccccc2c2cn(-c3cccc(C)c3)nc12 | –
24 | 0.0034 | – | 39 | 0.25 | COc1ccc(-n2cc3c(n2)c(NC(=O)c2ccccc2)nc2ccccc23)cc1 | –
25 | – | – | – | 0.021 | Cc1cccc(-n2cc3c(n2)c(N)nc2ccccc23)c1 | Ki (Adenosine receptor A2a [5]): 0.228 µM
26 | – | 0 | 3 | – | CC(=O)Nc1nc2ccccc2c2cn(-c3ccccc3)nc12 | –
27 | – | – | 25 | 0.176 | COc1ccc(-n2cc3c(n2)c(=O)[nH]c2ccccc23)cc1 | –
28 | – | 5 | 15 | – | O=C(Cc1ccccc1)Nc1nc2ccccc2c2cn(-c3ccccc3)nc12 | –
29 | – | 0 | 9 | – | O=C(Nc1nc2ccccc2c2cn(-c3ccccc3)nc12)c1ccccc1 | –
30 | – | 43 | 0 | – | COc1ccc(-n2cc3c(n2)c(NC(=O)NCc2ccccc2)nc2ccccc23)cc1 | Activity [12]: 40%
31 | 0.0056 | 55 | 21 | – | Cc1ccc(-n2cc3c(n2)c(NC(=O)Cc2ccccc2)nc2ccccc23)cc1 | –
32 | 0.0039 | – | 24 | 0.06 | Cc1cccc(-n2cc3c(n2)c(NC(=O)Cc2ccccc2)nc2ccccc23)c1 | –
33 | – | – | 43 | 0.203 | O=c1[nH]c2ccccc2c2cn(-c3ccccc3)nc12 | –
34 | – | – | 46 | 0.012 | Cc1cccc(-n2cc3c(n2)c(=O)[nH]c2ccccc23)c1 | –
35 | 0.0061 | 0 | 0 | – | O=C(c1ccccc1)N(C(=O)c1ccccc1)c1nc2ccccc2c2cn(-c3ccccc3)nc12 | –
36 | – | – | – | 0.659 | Nc1nc2ccccc2c2cn(-c3ccccc3)nc12 | –
